# Test results reported in ChEMBL document CHEMBL4373727, “Thienopyrimidinone Derivatives That Inhibit Bacterial tRNA (Guanine37-N1)-Methyltransferase (TrmD) by Restructuring the Active Site with a Tyrosine-Flipping Mechanism” (J Med Chem, 2019).
# Experiments:
# [1] = target: T1, tRNA (guanine-N(1)-)-methyltransferase (Mycobacterium tuberculosis (strain ATCC 25618 / H37Rv), UniProt P9WFY7); assay: Binding affinity to full length Mycobacterium tuberculosis tRNA (guanine(37)-N1)-methyltransferase expressed in Escherichia coli BL21 (DE3) by surface plasmon resonance assay
# T1 sequence (P9WFY7 whole entry): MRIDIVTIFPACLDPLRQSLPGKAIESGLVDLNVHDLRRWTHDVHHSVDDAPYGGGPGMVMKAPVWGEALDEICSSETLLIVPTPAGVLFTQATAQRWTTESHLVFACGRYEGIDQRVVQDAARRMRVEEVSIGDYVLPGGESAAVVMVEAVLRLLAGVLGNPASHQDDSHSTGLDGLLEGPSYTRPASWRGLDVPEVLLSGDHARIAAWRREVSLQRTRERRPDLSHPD
# How it was run: (§1)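 SPR at 25 °C. His-tagged TrmD (50 μg/mL) captured on an anti-His antibody surface (about 2200 RU), with a blank reference cell. Buffer: 50 mM Tris-HCl pH 8, 150 mM NaCl, 1 mM MgCl2, 1 mM DTT, 0.05% Tween-20. Analyte in 2-fold dilutions, injected lowest to highest at 30 μL/min, 30 s contact, 240 s dissociation. KD from steady-state affinity fit.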
# [2] = target: T2, tRNA (guanine-N(1)-)-methyltransferase (Staphylococcus aureus (strain NCTC 8325 / PS 47)) (UniProt Q2FZ43); assay: Binding affinity to full length Staphylococcus aureus tRNA (guanine(37)-N1)-methyltransferase expressed in Escherichia coli BL21 (DE3) assessed as dissociation rate constant by surface plasmon resonance assay; how it was run: as §1
# T2 sequence (whole entry): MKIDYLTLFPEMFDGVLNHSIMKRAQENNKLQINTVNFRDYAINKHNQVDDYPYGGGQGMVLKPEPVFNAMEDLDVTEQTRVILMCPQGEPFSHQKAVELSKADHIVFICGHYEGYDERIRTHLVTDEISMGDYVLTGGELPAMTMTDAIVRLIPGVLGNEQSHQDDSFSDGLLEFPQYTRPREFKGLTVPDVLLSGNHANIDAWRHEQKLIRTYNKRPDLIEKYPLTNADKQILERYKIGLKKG
# [3] = target: T3, tRNA (guanine-N(1)-)-methyltransferase (Pseudomonas aeruginosa (strain ATCC 15692 / DSM 22644 / CIP 104116 / JCM14847 / LMG 12228 / 1C / PRS 101 / PAO1), UniProt Q9HXQ1); assay: Binding affinity to Pseudomonas aeruginosa tRNA (guanine(37)-N1)-methyltransferase (Leu5 to Asp25 residues) expressed in Escherichia coli BL21 (DE3) Rosetta T1R cells by surface plasmon resonance assay; how it was run: as §1
# T3 sequence (Q9HXQ1 whole entry): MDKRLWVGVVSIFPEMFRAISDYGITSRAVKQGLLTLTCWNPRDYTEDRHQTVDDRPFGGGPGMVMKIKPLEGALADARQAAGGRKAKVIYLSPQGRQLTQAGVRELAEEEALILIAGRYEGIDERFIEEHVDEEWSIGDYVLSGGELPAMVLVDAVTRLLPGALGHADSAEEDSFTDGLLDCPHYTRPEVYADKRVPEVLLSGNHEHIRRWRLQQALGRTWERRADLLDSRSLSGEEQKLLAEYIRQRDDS
# [4] = target: T4, tRNA (guanine-N(1)-)-methyltransferase (Mycobacterium tuberculosis (strain ATCC 25618 / H37Rv)) (UniProt P9WFY7); assay: Binding affinity to full length Mycobacterium tuberculosis tRNA (guanine(37)-N1)-methyltransferase expressed in Escherichia coli BL21 (DE3) assessed as dissociation rate constant by surface plasmon resonance assay; how it was run: as §1
# T4 sequence (whole entry): T1 sequence (P9WFY7 whole entry)
# [5] = target: T5, tRNA (guanine-N(1)-)-methyltransferase (Staphylococcus aureus (strain NCTC 8325 / PS 47), UniProt Q2FZ43); assay: Binding affinity to full length Staphylococcus aureus tRNA (guanine(37)-N1)-methyltransferase expressed in Escherichia coli BL21 (DE3) by surface plasmon resonance assay; how it was run: as §1
# T5 sequence (Q2FZ43 whole entry): T2 sequence (whole entry)
# [6] = target: T2, tRNA (guanine-N(1)-)-methyltransferase (Staphylococcus aureus (strain NCTC 8325 / PS 47)); assay: Binding affinity to full length Staphylococcus aureus tRNA (guanine(37)-N1)-methyltransferase expressed in Escherichia coli BL21 (DE3) assessed as association rate constant by surface plasmon resonance assay; how it was run: as §1
# [7] = target: T4, tRNA (guanine-N(1)-)-methyltransferase (Mycobacterium tuberculosis (strain ATCC 25618 / H37Rv)); assay: Binding affinity to full length Mycobacterium tuberculosis tRNA (guanine(37)-N1)-methyltransferase expressed in Escherichia coli BL21 (DE3) assessed as association rate constant by surface plasmon resonance assay; how it was run: as §1
# [8] = target: T6, tRNA (guanine-N(1)-)-methyltransferase (Pseudomonas aeruginosa (strain ATCC 15692 / DSM 22644 / CIP 104116 / JCM14847 / LMG 12228 / 1C / PRS 101 / PAO1)) (UniProt Q9HXQ1); assay: Binding affinity to Pseudomonas aeruginosa tRNA (guanine(37)-N1)-methyltransferase (Leu5 to Asp25 residues) expressed in Escherichia coli BL21 (DE3) Rosetta T1R cells assessed as thermal stabilization of protein by measuring change in melting temperature at 2 mM by SYPRO orange based thermal shift assay
# T6 sequence (whole entry): T3 sequence (Q9HXQ1 whole entry)
# How it was run: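 Thermal shift: 4 μM TrmD with 5× SYPRO Orange and ligand in 50 mM Tris-HCl pH 8, 150 mM NaCl, 1 mM MgCl2, 1 mM DTT, 0.05% Tween-20. Buffer-only control. Heated from 25 to 95 °C in a real-time PCR instrument, and Tm taken as the unfolding midpoint. Ligand levels: SAH 2 mM, inhibitors 0.1 mM.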
# [9] = target: T6, tRNA (guanine-N(1)-)-methyltransferase (Pseudomonas aeruginosa (strain ATCC 15692 / DSM 22644 / CIP 104116 / JCM14847 / LMG 12228 / 1C / PRS 101 / PAO1)); assay: Binding affinity to Pseudomonas aeruginosa tRNA (guanine(37)-N1)-methyltransferase (Leu5 to Asp25 residues) expressed in Escherichia coli BL21 (DE3) Rosetta T1R cells assessed as dissociation rate constant by surface plasmon resonance assay; how it was run: as §1
# [10] = target: T6, tRNA (guanine-N(1)-)-methyltransferase (Pseudomonas aeruginosa (strain ATCC 15692 / DSM 22644 / CIP 104116 / JCM14847 / LMG 12228 / 1C / PRS 101 / PAO1)); assay: Binding affinity to Pseudomonas aeruginosa tRNA (guanine(37)-N1)-methyltransferase (Leu5 to Asp25 residues) expressed in Escherichia coli BL21 (DE3) Rosetta T1R cells assessed as association rate constant by surface plasmon resonance assay; how it was run: as §1
smiles,measurement,setting,value
Nc1ncnc2c1ncn2[C@@H]1O[C@H](CSCC[C@H](N)C(=O)O)[C@@H](O)[C@H]1O [S-ADENOSYLHOMOCYSTEINE],Kd,[1],10.1 µM
same,Kdiss,[2],0.92 s⁻¹
same,Kd,[3],5.9 µM
same,Kdiss,[4],0.0775 s⁻¹
same,Kd,[5],3.3 µM
same,Ka,[6],279000 M⁻¹ s⁻¹
same,Ka,[7],7700 M⁻¹ s⁻¹
same,ΔTm,[8],4 to 29 °C
same,Kdiss,[9],0.326 s⁻¹
same,Ka,[10],55500 M⁻¹ s⁻¹
